Source: ChEMBL document CHEMBL1130394 (J Med Chem, 1997)

Tests used:
SK-OV-3 = assay: Inhibitory concentration the viability of SKOV 3 cell population by 50%.; format: functional, cell-based; details: Homo sapiens
KB = assay: Inhibitory concentration that reduced the viability of KB cell population by 50%.; format: functional, cell-based; details: Homo sapiens
Method in brief: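 KB cells in Eagle's MEM with 10% calf serum, 37 °C, humidified 5% CO2, seeded at 3 × 10³ cells/mL and cultured 24 h. Compounds added in triplicate at several concentrations, with compound-free control wells, for 3 days. Value is the concentration reducing cell count by 50%.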

SK-VLB = assay: Inhibitory concentration that reduced the viability of SKVLB cell population by 50%.; format: functional, cell-based; details: Homo sapiens
DNA topoisomerase 1 = biological target: T1, DNA topoisomerase 1 (Homo sapiens, UniProt P11387); assay: Inhibit supercoil relaxation property of topoisomerase I.
T1 sequence (P11387 whole entry): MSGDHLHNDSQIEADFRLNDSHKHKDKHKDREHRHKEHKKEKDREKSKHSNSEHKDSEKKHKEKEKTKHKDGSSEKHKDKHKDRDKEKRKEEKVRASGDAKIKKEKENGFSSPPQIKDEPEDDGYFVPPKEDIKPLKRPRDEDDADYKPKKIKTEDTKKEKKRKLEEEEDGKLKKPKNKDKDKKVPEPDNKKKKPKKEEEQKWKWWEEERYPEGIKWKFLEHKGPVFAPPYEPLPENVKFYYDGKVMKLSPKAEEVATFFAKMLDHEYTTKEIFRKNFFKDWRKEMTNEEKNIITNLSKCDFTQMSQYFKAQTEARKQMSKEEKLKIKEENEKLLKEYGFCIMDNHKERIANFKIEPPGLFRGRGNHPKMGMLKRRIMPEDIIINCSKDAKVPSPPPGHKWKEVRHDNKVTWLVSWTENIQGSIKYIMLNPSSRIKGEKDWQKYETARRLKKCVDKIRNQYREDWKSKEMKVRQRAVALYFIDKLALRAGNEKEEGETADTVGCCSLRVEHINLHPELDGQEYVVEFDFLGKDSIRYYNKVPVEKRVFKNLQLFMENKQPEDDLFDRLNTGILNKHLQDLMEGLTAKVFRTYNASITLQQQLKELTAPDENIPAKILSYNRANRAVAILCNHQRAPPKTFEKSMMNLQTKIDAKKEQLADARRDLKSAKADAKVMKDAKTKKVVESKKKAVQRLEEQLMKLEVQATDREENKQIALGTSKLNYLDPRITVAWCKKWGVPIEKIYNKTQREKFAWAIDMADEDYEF
Method in brief: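 Supercoiled pBR322 DNA (0.25 μg) incubated with topoisomerase I (0.5 unit) and ligand, 30 min at 37 °C. Then a further 30 min at 37 °C in SDS-containing loading buffer, agarose gel run overnight, and ethidium bromide staining. Supercoiled DNA remaining was quantified by laser densitometry of the photographic negative.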

HT-29 = assay: Inhibitory concentration that reduced the viability of HT 29 cell population by 50%.; format: functional, cell-based; details: Homo sapiens

| Compound | IC50 (SK-OV-3) | IC50 (KB) | IC50 (SK-VLB) | IC50 (DNA topoisomerase 1) | IC50 (HT-29) |
| --- | --- | --- | --- | --- | --- |
| CCCC(=O)Nc1cc(C(=O)Nc2cc(C(=O)NCCOc3ccc4nc5c(cc4c3)Cn3c-5cc4c(c3=O)COC(=O)C4(O)CC)n(COC)c2)n(COC)c1 (racemic) | > 10 µM | 3.25 µM | > 10 µM | 16.6 µM | > 10 µM |
| CCC1(O)C(=O)OCc2c1cc1n(c2=O)Cc2cc3cc(OCCNC(=O)c4cc(NC(=O)CCCN(C)C)cn4COC)ccc3nc2-1 (centres undefined) | 1.5 µM | 5.68 µM | 3.5 µM | 2.6 µM | 3.4 µM |
| COc1cccc2c1C(=O)c1c(O)c3c(c(O)c1C2=O)C[C@@](O)(C(=O)CO)C[C@@H]3O[C@H]1C[C@H](N)[C@H](O)[C@H](C)O1 [DOXORUBICIN] | 0.0251 µM | 0.015 µM | 6.54 µM | – | 0.28 µM |
| CCC1(O)C(=O)OCc2c1cc1n(c2=O)Cc2cc3cc(OCC(=O)ONc4cc(C(=O)Nc5cc(C(=O)NCCCN(C)C)n(COC)c5)n(COC)c4)ccc3nc2-1 (racemic) | > 10 µM | 0.663 µM | > 10 µM | – | > 10 µM |
| CCCC(=O)Nc1cc(C(=O)NCCOc2ccc3nc4c(cc3c2)Cn2c-4cc3c(c2=O)COC(=O)C3(O)CC)n(COC)c1 (centres undefined) | 5.1 µM | 15.3 µM | > 10 µM | – | 8.1 µM |
| CCC1(O)C(=O)OCc2c1cc1n(c2=O)Cc2cc3ccccc3nc2-1 (single isomer, unassigned) [CAMPTOTHECIN] | 0.051 µM | 0.008 µM | 0.053 µM | – | 0.0878 µM |
| CCC1(O)C(=O)OCc2c1cc1n(c2=O)Cc2cc3cc(OCCN)ccc3nc2-1 (centres undefined) | – | 0.175 µM | – | – | – |
| CCCC(=O)Nc1cn(COC)c(C(=O)Nc2cn(COC)c(C(=O)NCCOc3ccc4nc5c(cc4c3)Cn3c-5cc4c(c3=O)COC(=O)C4(O)CC)n2)n1 (racemic) | 3.2 µM | 3.08 µM | > 10 µM | 2.42 µM | 6 µM |
| CCCC(=O)Nc1ccc(C(=O)Nc2cc(C(=O)Nc3cc(C(=O)NCCOc4ccc5nc6c(cc5c4)Cn4c-6cc5c(c4=O)COC(=O)C5(O)CC)n(COC)c3)n(COC)c2)n1COC (racemic) | 3.6 µM | 5.09 µM | > 10 µM | – | 7.1 µM |
| Cn1cc(NC(=O)c2cc(NC(=O)CNC(=N)N)cn2C)cc1C(=O)NCCC(=N)N [NETROPSIN] | – | 47.1 µM | > 10 µM | 62 µM | 44.7 µM |
| CCC1(O)C(=O)OCc2c1cc1n(c2=O)Cc2cc3cc(OCCNC(=O)c4cc(NC(=O)c5cc(NC(=O)c6ccc(NC(=O)CCCN(C)C)n6COC)cn5COC)cn4COC)ccc3nc2-1 (racemic) | 9.7 µM | 1 µM | > 10 µM | 1.97 µM | > 10 µM |
| CCCC(=O)Nc1cn(COC)c(C(=O)NCCOc2ccc3nc4c(cc3c2)Cn2c-4cc3c(c2=O)COC(=O)C3(O)CC)n1 (centres undefined) | 1.3 µM | 1 µM | > 10 µM | 2.38 µM | 6.9 µM |
| CCC1(O)C(=O)OCc2c1cc1n(c2=O)Cc2cc3cc(OCC(=O)O)ccc3nc2-1 (centres undefined) | 1.2 µM | 0.25 µM | 2.1 µM | 1.12 µM | 2.8 µM |
| Cn1cc(NC(=O)c2cc(NC(=O)c3cc(NC=O)cn3C)cn2C)cc1C(=O)NCCC(=N)N [STALLIMYCIN] | – | 8.4 µM | > 10 µM | 2.7 µM | 54.7 µM |
| CCC1(O)C(=O)OCc2c1cc1n(c2=O)Cc2cc3cc(OCC(=O)ONc4cc(C(=O)Nc5cc(C(=O)Nc6cc(C(=O)NCCCN(C)C)n(COC)c6)n(COC)c5)n(COC)c4)ccc3nc2-1 (racemic) | > 10 µM | 5.5 µM | > 10 µM | 11.9 µM | > 10 µM |
| CCC1(O)C(=O)OCc2c1cc1n(c2=O)Cc2cc3cc(OCCNC(=O)c4cc(NC(=O)c5cc(NC(=O)CCCN(C)C)cn5COC)cn4COC)ccc3nc2-1 (racemic) | 4.3 µM | 6.29 µM | > 10 µM | 4.82 µM | 6.2 µM |
